Data as given in ChEMBL document CHEMBL4130635, “2,4-Diaminoquinazolines as Dual Toll-like Receptor (TLR) 7/8 Modulators for the Treatment of Hepatitis B Virus” (J Med Chem, 2018).
Active and inactive are the calls of the source. No cut-off for these calls is given here.

Experiments:
[1] = target: T1, TLR7 and TLR8 (Homo sapiens) (UniProt Q9NYK1+Q9NR97); assay: Agonist activity at TLR7/8 in human PBMCs assessed as reduction in extracellular viral load in human hepatocytes infected with HBV genotype C for 12 days followed by exposure to conditioned supernatant from up to 5 uM compound treated PBMCs measured after 42 days; type: cell-based
Cynomolgus monkey [2] = assay: Induction of ISG response in cynomolgus monkey plasma assessed as upregulation of Mx1 mRNA expression at 1 mg/kg, po after 24 hrs by Fluidigm RT-qPCR analysis (reference value: 1); type: functional, Macaca fascicularis
Procedure, shortened: (§1)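 Cynomolgus monkeys, single oral doses of 1, 3, 9 and 30 mg/kg with a planned 2-week wash-out between doses. Systemic ISG (ISG15, Mx1, OAS1) mRNA was measured by Fluidigm RT-qPCR at 1, 2, 4, 8 and 24 h postdose.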

Plasma [3] = assay: Effect on cytokine profile in C57BL/6J mouse plasma assessed as IL-12p70 levels at 0.3 mg/kg, po by multiplex assay (reference value: 560 pg/ml); type: functional
Procedure, shortened: (§2)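 Single oral gavage in 20% HP-β-CD to healthy C57BL/6 mice, groups of 15 at 0.3, 1, 3, 10 or 30 mg/kg. Three mice per group sacrificed at 0.5, 1, 2, 4 or 7 h. Plasma and liver cytokines by multiplex, maximum level reported, rounded to nearest multiple of 5.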

Cynomolgus monkey [4] = assay: Induction of ISG response in cynomolgus monkey plasma assessed as upregulation of Mx1 mRNA expression at 9 mg/kg, po after 24 hrs by Fluidigm RT-qPCR analysis (reference value: 1); type: functional, Macaca fascicularis; procedure, shortened: as §1
[5] = test system: Toll-like receptor 7/8 (Homo sapiens); assay: Agonist activity at TLR7/8 in human PBMCs assessed as decrease in HBsAg levels in human hepatocytes infected with HBV genotype C for 12 days followed by exposure to conditioned supernatant from up to 5 uM compound treated PBMCs measured after 42 days
[6] = target: T1, TLR7 and TLR8 (Homo sapiens); assay: Agonist activity at TLR7/8 in human PBMCs co-cultured with primary human hepatocytes infected with HBV genotype C for 12 days assessed as increase in IL-6 levels up to 5 uM measured after 42 days
[7] = AUC (0 to last) in C57BL/6J mouse plasma at 30 mg/kg, po by LC-MS analysis; type: ADME, organism-based; design: dose 30 mg/kg, time 0 - last, route oral
Procedure, shortened: (§3)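 Healthy C57BL/6 mice were dosed once by mouth at 0.3, 1, 3, 10 or 30 mg/kg in 20% HP-β-CD, in groups of 15 per dose. Three mice per group were sacrificed at 0.5, 1, 2, 4 or 7 h, and plasma and liver compound levels were measured by LC–MS. Values were rounded to whole numbers.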

Liver [8] = assay: Effect on cytokine profile in C57BL/6J mouse liver assessed as IFNgamma levels at 10 mg/kg, po by multiplex assay; type: functional; procedure, shortened: as §2
Liver [9] = assay: Induction of IFNalpha levels in C57BL/6J mouse liver at 3 mg/kg, po by ELISA (reference value: 30 pg/g); type: functional
Cynomolgus monkey [10] = assay: Activation of monocytes in cynomolgus monkey plasma assessed as upregulation of MIP1 levels at 30 mg/kg, po after 24 hrs by Luminex assay (reference value: 37 pg/ml); type: functional, Macaca fascicularis
Plasma [11] = assay: Anti-inflammatory activity in C57BL/6J mouse plasma assessed as IL-10 levels at 3 mg/kg, po by multiplex assay (reference value: 120 pg/ml); type: functional; procedure, shortened: as §2
Cynomolgus monkey [12] = assay: Induction of G-CSF in cynomolgus monkey plasma at 30 mg/kg, po after 24 hrs by Luminex assay (reference value: 85 pg/ml); type: functional, Macaca fascicularis
Procedure, shortened: (§4)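 Healthy cynomolgus monkeys given single oral doses of 1, 3, 9 and 30 mg/kg, with a 2-week wash-out planned between doses. Systemic cytokine levels in plasma were sampled at 0.5, 1, 2, 4, 9 and 24 h postdose.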

Cynomolgus monkey [13] = assay: Activation of monocytes in cynomolgus monkey plasma assessed as upregulation of MIP1 levels at 9 mg/kg, po after 24 hrs by Luminex assay (reference value: 37 pg/ml); type: functional, Macaca fascicularis
[14] = Protein binding in rat plasma fraction at 5 uM after 4.5 hrs LC-MS/MS-based rapid equilibrium dialysis method; type: ADME, cell-free; details: read-out: PPB (converted)
Liver [15] = assay: Anti-inflammatory activity in C57BL/6J mouse liver assessed as IL-10 levels at 1 mg/kg, po by multiplex assay (reference value: 2 pg/g); type: functional
Procedure, shortened: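 Mice (C57BL/6) got a single oral dose of 0.3–30 mg/kg in 20% HP-β-CD, in groups of 15. Three per group were sacrificed at 0.5, 1, 2, 4 or 7 h, and liver cytokines were measured by multiplex. Values were rounded to the nearest multiple of 5.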

Cynomolgus monkey [16] = assay: Upregulation of Tlr7 expression in cynomolgus monkey plasma at 1 mg/kg, po after 24 hrs by Fluidigm RT-qPCR analysis (reference value: 1.8); type: functional, Macaca fascicularis
Liver [17] = assay: Anti-inflammatory activity in C57BL/6J mouse liver assessed as IL-10 levels at 30 mg/kg, po by multiplex assay (reference value: 2 pg/g); type: functional; procedure, shortened: as §2
[18] = AUC (0 to last) in C57BL/6J mouse plasma at 10 mg/kg, po by LC-MS analysis; type: ADME, organism-based; design: dose 10 mg/kg, route oral, time 0 - last; procedure, shortened: as §3
Cynomolgus monkey [19] = assay: Anti-inflammatory activity in cynomolgus monkey plasma assessed as IL-10 levels at 1 mg/kg, po after 24 hrs by Luminex assay (reference value: 195 pg/ml); type: functional, Macaca fascicularis
Plasma [20] = assay: Anti-inflammatory activity in C57BL/6J mouse plasma assessed as IL-10 levels at 1 mg/kg, po by multiplex assay (reference value: 120 pg/ml); type: functional; procedure, shortened: as §2
Liver [21] = assay: Proinflammatory activity in C57BL/6J mouse liver assessed as CXCL-1 levels at 1 mg/kg, po by multiplex assay (reference value: 25 pg/g); type: functional
Cynomolgus monkey [22] = assay: Effect on cytokine profile in cynomolgus monkey plasma assessed as IP10 levels at 9 mg/kg, po after 24 hrs by Luminex assay (reference value: 18.5 pg/ml); type: functional, Macaca fascicularis; procedure, shortened: as §4
Liver [23] = assay: Proinflammatory activity in C57BL/6J mouse liver assessed as IL-6 levels at 30 mg/kg, po by multiplex assay (reference value: 10 pg/g); type: functional
Liver [24] = assay: Induction of IFNalpha levels in C57BL/6J mouse liver at 10 mg/kg, po by ELISA (reference value: 30 pg/g); type: functional
Cynomolgus monkey [25] = assay: Toxicity in cynomolgus monkey assessed as clinical observation changes up to 30 mg/kg, po; type: organism-based, Macaca fascicularis; details: in vivo
[26] = Protein binding in mouse plasma fraction at 5 uM after 4.5 hrs LC-MS/MS-based rapid equilibrium dialysis method; type: ADME, cell-free; details: read-out: PPB (converted)
Plasma [27] = assay: Proinflammatory activity in C57BL/6J mouse plasma assessed as CXCL-1 levels at 3 mg/kg, po by multiplex assay (reference value: 230 pg/ml); type: functional
Liver [28] = assay: Effect on cytokine profile in C57BL/6J mouse liver assessed as IFNgamma levels at 0.3 mg/kg, po by multiplex assay; type: functional, organism-based; procedure, shortened: as §2

With `CCC[C@@H](CCO)Nc1nc(N)nc2c(F)cccc12` the Activity [1] was “Active”, the “fold change (FC)” value (Cynomolgus monkey [2]) was 40 and the Activity (Plasma [3]) was 470 pg/mL. For the same molecule, the “fold change (FC)” value (Cynomolgus monkey [4]) was 55, the Activity [5] was “Dose-dependent effect” and the Activity [6] was “Active”. It also gave an AUC(0-t) [7] of 679 ng·h/mL, an Activity (Liver [8]) of 430 pg/g and an Activity (Liver [9]) of 765 pg/g. The Activity (Cynomolgus monkey [10]) was 560 pg/mL, the Activity (Plasma [11]) was 1115 pg/mL and the Activity (Cynomolgus monkey [12]) was 1135 pg/mL. For the same molecule, the Activity (Cynomolgus monkey [13]) was 310 pg/mL, the fraction unbound at 4.5 h, 5 µM [14] was 0.47 and the Activity (Liver [15]) was 535 pg/g. For the same molecule, the “fold change (FC)” value (Cynomolgus monkey [16]) was 4.8, the Activity (Liver [17]) was 5185 pg/g and the AUC(0-t) [18] was 141 ng·h/mL. It also gave an Activity (Cynomolgus monkey [19]) of 1275 pg/mL, an Activity (Plasma [20]) of 485 pg/mL and an Activity (Liver [21]) of 6755 pg/g. For the same molecule, the Activity (Cynomolgus monkey [22]) was 2400 pg/mL, the Activity (Liver [23]) was 7555 pg/g and the Activity (Liver [24]) was 1365 pg/g. The Activity (Cynomolgus monkey [25]) was “Non-Toxic”, the fraction unbound at 4.5 h, 5 µM [26] was 0.4 and the Activity (Plasma [27]) was over 10000 pg/mL. The Activity (Liver [28]) was “Below limit of detection”.
